Compound activity deposited in PubChem by several laboratories.
An excerpt weighted towards active compounds, which were near 2% of everything screened.
UCH37 inh: inhibitors of human deubiquitinating enzyme UCH37. actives 0.33% (n = 330,000). Q9Y5K5. inhibition, % (no concentration beside the values). purified proteasome/UCH37, Ub-AMC cleavage fluorescence. AID 588478;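 active = mean inhibition over replicate wells above about 20%, limit read from the data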;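 also: 0% = compound-free wells with enzyme and 100% = wells lacking proteasome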
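Test system – human UCH37 enzyme supplied as purified proteasome complex · Incubation – 30 min preincubation with enzyme, 25 min cleavage at room temperature · Detection – AMC fluorescence from Ub-AMC cleavage, excitation 355 nm, emission 460 nm · Benchmarks – no-proteasome wells (full inhibition) and compound-free wells (no inhibition)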
PP5 inh: inhibitors of human protein phosphatase 5 (PP5) | inhibition, % at 6.7 µM | actives 0.18% (n = 320,000) | purified PP5c, OMFP substrate fluorescence | P53041;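 active = inhibition above the campaign's mean inhibition across all tested compounds plus 3 SD, cut at about 9.5% in these data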;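 also: 0% = DMSO only and 100% = 100 µM cantharidin control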
PAD4 FP inh: PAD4 (human) enzyme inhibition | actives 0.41% (n = 330,000) | inhibition, % at 6.36 µM | AID 485272 | Q9UM07 | recombinant PAD4, RCA probe fluorescence polarization;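 active = percent inhibition above a cutoff equal to the mean of all tested compounds plus 3 SD, cut at about 15% in these data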;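 also: 0% = PAD4 with RCA probe and DMSO and 100% = probe without PAD4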
Target sequence (Q9UM07 whole entry, looked up): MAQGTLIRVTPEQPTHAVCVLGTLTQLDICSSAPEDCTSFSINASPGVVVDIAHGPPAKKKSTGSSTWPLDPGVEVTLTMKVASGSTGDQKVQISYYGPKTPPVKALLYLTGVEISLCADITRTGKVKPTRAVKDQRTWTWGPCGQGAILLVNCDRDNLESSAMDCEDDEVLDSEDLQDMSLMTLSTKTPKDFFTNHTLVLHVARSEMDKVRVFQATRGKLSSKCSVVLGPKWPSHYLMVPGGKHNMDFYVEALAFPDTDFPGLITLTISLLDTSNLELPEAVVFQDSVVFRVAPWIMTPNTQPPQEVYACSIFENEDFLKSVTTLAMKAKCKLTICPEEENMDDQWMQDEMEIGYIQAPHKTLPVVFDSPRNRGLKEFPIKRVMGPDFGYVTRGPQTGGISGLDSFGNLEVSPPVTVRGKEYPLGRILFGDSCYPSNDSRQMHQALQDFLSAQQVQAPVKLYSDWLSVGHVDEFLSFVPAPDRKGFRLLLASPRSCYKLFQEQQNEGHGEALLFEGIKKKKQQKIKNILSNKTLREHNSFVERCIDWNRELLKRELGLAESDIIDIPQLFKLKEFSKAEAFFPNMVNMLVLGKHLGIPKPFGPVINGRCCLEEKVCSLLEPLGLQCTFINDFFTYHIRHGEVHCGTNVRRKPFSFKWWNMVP
GSTO1 counter: counter-screen for RBBP9 inhibitors: inhibitors of human GSTO1 | inhibition, % at 5.96 µM | P78417 | recombinant GSTO1, activity-based probe fluorescence polarization | actives 1.1% (n = 300,000);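 active = inhibition above the campaign mean inhibition plus 3 SD, cut at about 35% in these data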;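 also: 0% = GSTO1-1 with DMSO and 100% = wells lacking GSTO1-1 enzyme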
Apaf1 inhib: blocks human Apaf-1 apoptosome activity; O14727; reconstituted apoptosome caspase-3 activity, DEVD-Rh110 fluorescence; inhibition, % at 20 µM; actives 0.71% (n = 330,000); AID 489030; active = inhibition of at least 40% at 20 µM;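 also: plate controls were DMSO wells for no effect and DEVD-CHO caspase inhibitor wells for full effect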
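Material: cell-free apoptosome with Apaf-1, procaspase-3 and caspase-9; Buffer or medium: Hepes pH 7.5 with detergent and BSA; Reagent: cytochrome c trigger plus (Z-DEVD)2-Rh110 caspase-3 substrate; Times: compound with Apaf-1, dATP, procaspase-3 30 min, then 50 min reaction, room temperature; Technique: Rh110 fluorescence intensity.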
Fh CTSL1 inh: cathepsin L1 inhibition, PFM18AAP counter-screen; inhibition, % at 5.96 µM; actives 0.49% (n = 300,000); recombinant F. hepatica cathepsin L1, Z-Leu-Arg-MCA fluorescence;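 active = inhibition above the mean of all tested compounds plus 3 SD, set per screening campaign, cut at about 17% in these data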;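 also: 0% = plate median of test compound wells and 100% = 1 µM Z-Phe-Ala-diazomethylketone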
PAD4 FP conf: PAD4 (human) inhibition, confirmed; shares compounds with PAD4 FP inh; recombinant PAD4, RCA probe fluorescence polarization; inhibition, % at 6.36 µM; actives 28% (n = 1,200);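 active = mean inhibition across replicates above the hit cutoff set by the earlier primary screen, cut at about 15% in these data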;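 also: inhibitors block active-site labeling by the probe so polarization falls; 0% = PAD4 with probe and DMSO and 100% = probe without PAD4 enzyme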
An asterisk follows results filed as active.

COCc1cc(C)nc(SCC(=O)Nc2ccc3c(c2)n(C)c(=O)n3C)c1C#N was read as UCH37 inh -4, PP5 inh 5, PAD4 FP inh 197*, GSTO1 counter 0, Apaf1 inhib 5, Fh CTSL1 inh 1 and PAD4 FP conf 2.
`CCOc1cc(C=NNC(=O)COc2ccc(Cl)cc2)ccc1OS(=O)(=O)c1ccccc1` gave UCH37 inh 2.
For COc1ccc(C=Nn2cncn2)cc1Cn1cc([N+](=O)[O-])cn1 the results were UCH37 inh 3.
Screening COC(=O)c1ccc(C=NNC(=O)CC(=O)NCC(C)C)cc1 returned UCH37 inh -1.
For COc1cc(/C=N/Nc2nncn2/N=C/c2ccc(O)c(OC)c2)ccc1O the results were PP5 inh 3, PAD4 FP inh 43*, GSTO1 counter 18, Apaf1 inhib 8, Fh CTSL1 inh 3 and PAD4 FP conf 7.
For Cc1nc(SCC(=O)NCc2ccccc2)c2oc3ccccc3c2n1 the results were UCH37 inh 5, PP5 inh -2, PAD4 FP inh 21*, GSTO1 counter 3, Apaf1 inhib 5, Fh CTSL1 inh 5 and PAD4 FP conf -6.
For N#CC1=C(N)Oc2n[nH]c(-c3cccs3)c2C1c1ccoc1 (configuration not stated) the results were UCH37 inh 11, PP5 inh -1, PAD4 FP inh -2, GSTO1 counter 6, Apaf1 inhib 3 and Fh CTSL1 inh -4.
`Cn1nnnc1Sc1ncnc2scc(-c3cc4ccccc4o3)c12` gave PP5 inh 3, PAD4 FP inh 16*, Apaf1 inhib 7 and PAD4 FP conf 13.
For Cc1cc(C)c(S(=O)(=O)NN=Cc2ccc([N+](=O)[O-])o2)c(C)c1 the results were UCH37 inh 3.
COC(=O)C1=C(N)n2c(sc(=Cc3cccnc3)c2=O)=C(C(=O)OC)C1c1cccnc1 (configuration not stated) was read as UCH37 inh 5.
`CCC1(C)Cc2c(sc3nc(SC)[nH]c(=S)c23)CO1` (configuration not stated) gave UCH37 inh 1, PP5 inh -2, PAD4 FP inh 36*, GSTO1 counter -9, Apaf1 inhib 6, Fh CTSL1 inh 2 and PAD4 FP conf 27*.
Screening Clc1cccc(-c2ccc(C=Nc3ccc(N4CCOCC4)cc3)o2)c1 returned UCH37 inh 1, PP5 inh -1, PAD4 FP inh 19*, GSTO1 counter 8, Fh CTSL1 inh 2 and PAD4 FP conf 5.
Cc1ccccc1-n1sc2cc(F)ccc2c1=O was read as UCH37 inh 2, PP5 inh 4, PAD4 FP inh 21*, GSTO1 counter 9, Apaf1 inhib 1, Fh CTSL1 inh -1 and PAD4 FP conf 28*.
CCOC(=O)c1c(-c2ccc(OC)cc2)csc1NC(=O)CSc1ccccc1 was read as UCH37 inh 2, PP5 inh 0, PAD4 FP inh 20*, GSTO1 counter -2, Apaf1 inhib 3, Fh CTSL1 inh 2 and PAD4 FP conf -2.
Screening CCOC(=O)c1cc(S(=O)(=O)Nc2ccc(OC)cc2OC)cn1C returned UCH37 inh 1, PP5 inh 0, PAD4 FP inh 31*, GSTO1 counter -5, Apaf1 inhib 14, Fh CTSL1 inh -4 and PAD4 FP conf -3.
`Cc1n[nH]c(=S)n(/N=C/c2cccs2)c1=O` gave PP5 inh -1, PAD4 FP inh 18*, GSTO1 counter 23, Apaf1 inhib -23, Fh CTSL1 inh 1 and PAD4 FP conf 5.
CCOc1cc(/C=N/Nc2nnc(C)n2N)ccc1O was read as PP5 inh 2, PAD4 FP inh 50*, GSTO1 counter 37*, Apaf1 inhib 3, Fh CTSL1 inh 4 and PAD4 FP conf 0.
`N#C/C(=N/Nc1ccc(S(=O)(=O)N2CCOCC2)cc1)C(N)=O` gave PP5 inh 0, PAD4 FP inh 2, GSTO1 counter 4, Apaf1 inhib 10 and Fh CTSL1 inh 5.
Cc1ccc(NN=C(C#N)C(=N)N2CCCCC2)cc1 was read as UCH37 inh 11.
Cc1nn(-c2ccccc2)cc1C=NNC(N)=S was read as UCH37 inh 6.
For Cc1oc2c(O)c(O)ccc2c(=O)c1-c1ccccc1 the results were UCH37 inh 7, PP5 inh 1, PAD4 FP inh 3, GSTO1 counter 22, Apaf1 inhib 12 and Fh CTSL1 inh 6.
`S=C(NCc1ccco1)Nc1cccc(Cl)c1` gave UCH37 inh 3, PP5 inh 1, PAD4 FP inh 163*, GSTO1 counter 4, Apaf1 inhib 4, Fh CTSL1 inh 7 and PAD4 FP conf 0.
Screening Cc1ccc(-c2c(C(=O)NN=Cc3ccc(OC(C)C)cc3)nnn2-c2nonc2N)cc1 returned UCH37 inh -45.
For CC(C)(C)OC(=O)NCCCCC1=CC2=CC(=O)C(C)(OC(=O)c3cnc4ccccc4n3)C(=O)C2=CO1 (configuration not stated) the results were PP5 inh -1, PAD4 FP inh 11, GSTO1 counter 19, Apaf1 inhib 13 and Fh CTSL1 inh 2.
For Cc1ccccc1N1CCN(C(=S)c2ccc([N+](=O)[O-])cc2)CC1 the results were UCH37 inh 4, PP5 inh -3, PAD4 FP inh 20*, GSTO1 counter -1, Apaf1 inhib 7, Fh CTSL1 inh 4 and PAD4 FP conf 2.
`S=c1[nH]nc(-c2ccccc2)n1N=Cc1c[nH]c2ccccc12` gave UCH37 inh 1.
Screening CCOC(=O)C(Nc1ccc2ccccc2c1)C(=O)OCC returned UCH37 inh -1, PP5 inh 6, PAD4 FP inh 21*, GSTO1 counter 8, Apaf1 inhib 36, Fh CTSL1 inh -5 and PAD4 FP conf -1.
`COc1cc2ccccc2cc1C(=O)NC1CCC(C)CC1` (configuration not stated) gave UCH37 inh -14, PAD4 FP inh 16*, Apaf1 inhib 15 and PAD4 FP conf 4.
Cc1cc(NC(=O)CCC(=O)N(c2ccccc2)C(C(=O)NC2CCCC2)c2ccccc2F)no1 (configuration not stated) was read as UCH37 inh 0, PP5 inh 1, PAD4 FP inh 19*, GSTO1 counter -3, Apaf1 inhib 7, Fh CTSL1 inh 0 and PAD4 FP conf 2.
